Results as given in ChEMBL document CHEMBL1132598, “Synthesis, corticotropin-releasing factor receptor binding affinity, and pharmacokinetic properties of triazolo-, imidazo-, and pyrrolopyrimidines and -pyridines” (J Med Chem, 1999).
One block for each molecule: values may come before it.

How the values were obtained:
[1] = The clearance was measured in dogs after intravenous administration of 1 mg/kg dose; assay type: ADME, organism-based, Canis lupus familiaris; parameters: dose 1 mg/kg, route intravenous; conditions: dog, in vivo
Method in brief: (§1)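 Dogs (n = 4–6) received 1 mg/kg iv in an ethanol/PEG-based cosolvent vehicle. Plasma was extracted liquid–liquid and quantified by LC/MS/MS. Clearance, steady-state volume and elimination half-life were derived from the concentration–time curves.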

[2] = The Elimination half-life was measured in dogs after intravenous administration of 1 mg/kg dose; assay type: ADME, organism-based, Canis lupus familiaris; parameters: dose 1 mg/kg, route intravenous; conditions: dog, in vivo; method in brief: as §1
Canis familiaris = experiment: The Plasma area under the compound concentration -time curve was measured in dogs after oral administration of 1 mg/kg dose; assay type: ADME, organism-based, Canis lupus familiaris; parameters: dose 1 mg/kg, route oral; conditions: dog, in vivo
[3] = The time reach to maximum Peak plasma concentration was measured in dogs after oral administration of 1 mg/kg dose; assay type: ADME, organism-based, Canis lupus familiaris; parameters: dose 1 mg/kg, route oral; conditions: dog
[4] = The volume of distribution at steady state was measured in dogs after intravenous administration of 1 mg/kg dose; assay type: ADME, organism-based, Canis lupus familiaris; parameters: dose 1 mg/kg, route intravenous; conditions: dog, in vivo, read-out: Vss; method in brief: as §1
Rattus norvegicus = experiment: The Plasma area under the compound concentration -time curve was measured in rats after oral administration of 1 mg/kg dose; assay type: ADME, organism-based; parameters: dose 1 mg/kg, route oral; conditions: in vivo
Method in brief: (§2)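 Rats were given a single 1 mg/kg oral dose, as a 0.25% methylcellulose suspension or as a solution in EtOH/PG (20:80). Animals were sacrificed at 30 min and 1, 2, 4, 8 and 16 h, with blood collected into EDTA. Plasma was separated by centrifugation and extracted liquid–liquid. Analysis was by LC/MS/MS. Each value is a single determination or the average of two.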

[5] = The Peak plasma concentration was measured in rats after oral administration of 1 mg/kg dose; assay type: ADME, organism-based; parameters: dose 1 mg/kg, route oral; conditions: rat; method in brief: as §2
[6] = Oral bioavailability in rat (dose 1 mg/kg); assay type: ADME, organism-based; conditions: in vivo; method in brief: as §2
[7] = The Brain concentration compared to plasma concentration in rats at steady state after intravenous infusion; conditions: rat, brain and plasma, read-out: B/P
[8] = The Peak plasma concentration was measured in dogs after oral administration of 1 mg/kg dose; assay type: ADME, organism-based, Canis lupus familiaris; parameters: dose 1 mg/kg, route oral; conditions: dog
[9] = Oral bioavailability in dog (dose 1 mg/kg); assay type: ADME, organism-based, Canis lupus familiaris; conditions: in vivo
[10] = molecular target: T1, Corticotropin-releasing factor receptor 1 (Homo sapiens, UniProt P34998); experiment: Binding affinity to recombinant human Corticotropin releasing factor receptor 1 (hCRF1) expressed in 293EBNA cells; assay type: cell-based
T1 sequence (P34998 whole entry): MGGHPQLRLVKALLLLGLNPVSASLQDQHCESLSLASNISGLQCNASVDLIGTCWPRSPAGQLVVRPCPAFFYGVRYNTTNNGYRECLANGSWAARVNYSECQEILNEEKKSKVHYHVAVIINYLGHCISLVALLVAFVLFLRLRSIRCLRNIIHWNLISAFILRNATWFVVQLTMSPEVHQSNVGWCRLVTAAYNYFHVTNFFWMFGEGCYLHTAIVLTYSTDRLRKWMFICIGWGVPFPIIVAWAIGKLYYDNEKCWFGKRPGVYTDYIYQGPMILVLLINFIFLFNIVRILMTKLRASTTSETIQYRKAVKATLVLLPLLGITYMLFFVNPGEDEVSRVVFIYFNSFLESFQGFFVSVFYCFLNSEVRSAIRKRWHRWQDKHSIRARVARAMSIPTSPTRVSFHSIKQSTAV

Structure (SMILES): COCCN(CCOC)c1nc(C)nc2c1nnn2-c1ccc(C(C)C)cc1Br
- clearance [1]: 7.97 mL/min/kg
- half-life [2]: 33.2 h
- AUC T (Canis familiaris): 0.914 µM·h
- Tmax [3]: 0.67 h
- Vd [4]: 15.6 L/kg
- AUC T (Rattus norvegicus): 0.098 µM·h
- Cmax [5]: 30 nM
- bioavailability [6]: 17%
- Kp [7]: 0.6
- Cmax [8]: 308 nM
- F [9]: 30.7%

Structure (SMILES): CCN(CC)c1nc(C)nc2c1ncn2-c1ccc(C(C)C)cc1Br
- Ki [10]: 12.4 nM

Structure (SMILES): COCCN(Cc1ccccc1)c1nc(C)nc2c1nnn2-c1ccc(C(C)C)cc1Br
- clearance [1]: 8.72 mL/min/kg
- half-life [2]: 46.7 h
- AUC T (Canis familiaris): 0.366 µM·h
- Tmax [3]: 0.8 h
- Vd [4]: 24.7 L/kg
- Ki [10]: 5 nM
- AUC T (Rattus norvegicus): 0.137 µM·h
- Cmax [5]: 12.5 nM
- bioavailability [6]: 15.5%
- Kp [7]: 0.2
- Cmax [8]: 39 nM
- bioavailability [9]: 7.3%

Structure (SMILES): COCCN(Cc1cccnc1)c1nc(C)nc2c1nnn2-c1ccc(C(C)C)cc1Br
- Ki [10]: 48.5 nM

Structure (SMILES): CCCCN(CC)c1nc(C)nc2c1nc(-c1ccccc1)n2-c1c(Cl)cc(OC)cc1OC
- Ki [10]: 133 nM

Structure (SMILES): CCCCNc1nc(C)nc2c1c(C)c(C)n2-c1c(C)cc(C)cc1C
- Ki [10]: 29 nM

Structure (SMILES): Cc1nc(N2CCCCC2)c2nnn(-c3ccc(C(C)C)cc3Br)c2n1
- Ki [10]: 46 nM

Structure (SMILES): CCC(COC)Nc1nc(C)nc2c1nnn2-c1c(C)cc(C)cc1C (stereo not given)
- Ki [10]: 59.4 nM

Structure (SMILES): COCC(COC)N(C)c1nc(C)nc2c1nnn2-c1ccc(C(C)C)cc1Br
- Ki [10]: 21.3 nM

Structure (SMILES): CCCCN(CC)c1nc(C)nc2c1c(C)c(C)n2-c1c(C)cc(C)cc1C [ANTALARMIN]
- Ki [10]: 0.84 nM

Structure (SMILES): CCCCN(CC)c1nc(C)nc2c1c(C)cn2-c1c(C)cc(C)cc1C [CP-154526]
- Ki [10]: 1.61 nM

Further lines, results first:

- Ki [10]: 2.9 nM
Structure (SMILES): CCCCC(CC)Oc1nc(C)nc2c1ncn2-c1ccc(C(C)C)cc1Br (stereo not given)

- Ki [10]: 11.2 nM
Structure (SMILES): CCC(COC)N(C)c1nc(C)nc2c1nnn2-c1ccc(C(C)C)cc1Br (stereo not given)

- Ki [10]: 1.9 nM
- AUC T (Rattus norvegicus): 0.021 µM·h
- Cmax [5]: 5.9 nM
- bioavailability [6]: 6%
Structure (SMILES): CCC(COC)Oc1nc(C)nc2c1nnn2-c1ccc(C(C)C)cc1Br (stereo not given)

- Ki [10]: 123 nM
Structure (SMILES): CCN(c1nc(C)nc2c1nnn2-c1ccc(C(C)C)cc1Br)C(COC)COC

- Ki [10]: 4.5 nM
Structure (SMILES): CCCCC(CCCC)Nc1nc(C)nc2c1nnn2-c1ccc(C(C)C)cc1Br

- Ki [10]: 195 nM
Structure (SMILES): COCC(C)(C)Nc1nc(C)nc2c1nnn2-c1ccc(C(C)C)cc1Br

- Ki [10]: 8 nM
- AUC T (Rattus norvegicus): 0.03 µM·h
- Cmax [5]: 19.9 nM
- bioavailability [6]: 7%
Structure (SMILES): CCC(CCOC)Nc1nc(C)nc2c1ncn2-c1ccc(C(C)C)cc1Br (stereo not given)

- clearance [1]: 9.25 mL/min/kg
- half-life [2]: 26 h
- AUC T (Canis familiaris): 0.824 µM·h
- Tmax [3]: 1.25 h
- Vd [4]: 7.54 L/kg
- Ki [10]: 7.5 nM
- AUC T (Rattus norvegicus): 0.471 µM·h
- Cmax [5]: 49.2 nM
- bioavailability [6]: 26.5%
- Cmax [8]: 141 nM
- bioavailability [9]: 18.4%
Structure (SMILES): CCCCN(CC)c1nc(C)nc2c1nnn2-c1ccc(C(C)C)cc1Br

- clearance [1]: 7.38 mL/min/kg
- half-life [2]: 19 h
- AUC T (Canis familiaris): 3.14 µM·h
- Tmax [3]: 0.5 h
- Vd [4]: 10.1 L/kg
- Ki [10]: 6.1 nM
- AUC T (Rattus norvegicus): 0.146 µM·h
- Cmax [5]: 30.7 nM
- bioavailability [6]: 21%
- Kp [7]: 0.6
- Cmax [8]: 546 nM
- bioavailability [9]: 53.1%
Structure (SMILES): CCC(COC)Nc1nc(C)nc2c1nnn2-c1ccc(C(C)C)cc1Br (stereo in doubt; 4x)

- Ki [10]: 7.5 nM
Structure (SMILES): CCC(COC)Nc1nc(C)nc2c1nnn2-c1ccc(C(C)C)cc1Br (stereo in doubt; 4y)

- Ki [10]: 9.4 nM
Structure (SMILES): CCC(COC)Nc1nc(C)nc2c1nnn2-c1ccc(C(C)C)cc1Br (stereo in doubt; 4z)
